Experimental data from PMC3701953 (Bioorganic & medicinal chemistry letters, 2013).
Several values for one entry are separate records, joined by “and”; a condition that tells them apart may be missing. Identical values can stand only once. Like-named read-outs stand apart in the source and are kept apart here.

How the values were obtained:
HIV-1 NL4-3 [1] = details: read-out: anti-HIV-1 activity in cell culture EC50; MAGI cells; cited from earlier work
MAGI cells = assay: Compound toxicity in MAGI cells by MTS dye reduction; type: cell-based
HIV-1 NL4-3 [2] = assay: In vitro anti-HIV-1 NL4-3 antiviral assay in MAGI cells; type: cell-based; details: HIV-1 NL4-3, MAGI cells, mean of three determinations; for EC50: read-out: EC50 (SD), concentration for 50% inhibition of virus replication; for EC90: read-out: EC90 (SD), concentration for 90% reduction of virus replication
Summary of the method: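 MAGI cells carrying an LTR–β-galactosidase reporter were infected with HIV-1 in the presence of test compound. Infection and Tat expression drive the reporter through the HIV-1 LTR. Cells were lysed 6 days after infection, and β-galactosidase activity was read by chemiluminescence. Values are the mean of three determinations.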

CYP 3A4 = CYP 3A4 (Homo sapiens, UniProt P08684); assay: CYP 3A4 substrate activity in pooled human liver microsomes; type: in vitro ADME; details: relative to control (100%)
Chain of CYP 3A4 (P08684 whole entry): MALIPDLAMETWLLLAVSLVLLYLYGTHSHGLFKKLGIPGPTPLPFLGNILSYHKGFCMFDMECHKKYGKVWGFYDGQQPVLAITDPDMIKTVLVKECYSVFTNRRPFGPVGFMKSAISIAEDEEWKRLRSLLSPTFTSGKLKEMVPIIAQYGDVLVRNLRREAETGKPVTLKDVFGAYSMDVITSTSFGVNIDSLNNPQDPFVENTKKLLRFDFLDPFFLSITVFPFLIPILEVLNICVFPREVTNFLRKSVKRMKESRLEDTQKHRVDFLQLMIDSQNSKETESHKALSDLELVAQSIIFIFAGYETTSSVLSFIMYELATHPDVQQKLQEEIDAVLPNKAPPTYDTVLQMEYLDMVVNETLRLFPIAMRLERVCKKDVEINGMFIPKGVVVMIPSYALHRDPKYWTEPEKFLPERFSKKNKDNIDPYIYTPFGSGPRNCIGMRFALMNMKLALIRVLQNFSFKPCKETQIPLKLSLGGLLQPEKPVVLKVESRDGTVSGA

[3] = Stability in pooled, mixed-gender human liver microsomes; type: in vitro ADME
Summary of the method: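 Test compound incubated with 0.5 mg/mL microsomal protein in 100 mM potassium phosphate (pH 7.4), with 5 mM MgCl₂, 5 mM G-6-P, 0.5 U/mL G-6-P-DH and 2 mM NADPH. Mixtures were preincubated 3 min at 37 °C, started with NADPH and run 60 min. Aliquots taken at 0, 15, 30, 45 and 60 min were quenched in ice-cold acetonitrile and centrifuged. Supernatant analysed by reversed-phase HPLC-UV at 360 nm. Mean of three determinations, S.D.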

CYP 2D6 = CYP 2D6 (Homo sapiens, UniProt P10635); assay: CYP 2D6 substrate activity in pooled human liver microsomes; type: in vitro ADME; details: for Substrate Activity % ±S.D.: dextromethorphan 200 µM, relative to control (100%)
Chain of CYP 2D6 (P10635 whole entry): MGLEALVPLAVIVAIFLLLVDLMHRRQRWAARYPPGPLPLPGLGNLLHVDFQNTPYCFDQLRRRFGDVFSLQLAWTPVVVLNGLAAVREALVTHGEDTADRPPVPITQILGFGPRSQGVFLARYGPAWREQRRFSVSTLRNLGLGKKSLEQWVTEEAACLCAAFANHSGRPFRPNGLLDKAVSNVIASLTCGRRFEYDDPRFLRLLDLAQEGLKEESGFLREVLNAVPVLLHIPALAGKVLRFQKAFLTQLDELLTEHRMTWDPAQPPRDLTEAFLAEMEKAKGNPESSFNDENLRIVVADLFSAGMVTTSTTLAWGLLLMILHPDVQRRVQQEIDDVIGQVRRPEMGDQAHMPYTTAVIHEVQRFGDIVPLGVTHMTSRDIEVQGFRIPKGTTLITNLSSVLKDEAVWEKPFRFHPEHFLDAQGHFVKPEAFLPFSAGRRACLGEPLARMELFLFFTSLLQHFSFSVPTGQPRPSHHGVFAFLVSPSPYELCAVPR
Summary of the method: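 Pooled human liver microsomes incubated with the probe substrate and a range of test compound concentrations in 100 mM potassium phosphate (pH 7.4) with 5 mM MgCl₂. Mixtures were preincubated 3 min at 37 °C, then started with NADPH (final 2 mM). Substrate and metabolite were quantified by reversed-phase HPLC-UV: CYP3A4, testosterone/6β-hydroxytestosterone at 254 nm; CYP2D6, dextromethorphan/dextrorphan at 278 nm. Mean of three determinations, S.D.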

| Molecule | EC50 (HIV-1 NL4-3 [1]) | CC50 (MAGI cells) | EC50 (HIV-1 NL4-3 [2]) | EC90 (HIV-1 NL4-3 [2]) | CC50 (MAGI cells; read-out: CC50, concentration to reduce cell viability by 50%, MAGI cells, MTS dye reduction) | Substrate Activity % ±S.D. (CYP 3A4; testosterone 100 µM, compound 3 at 12.5 µM) | Substrate Activity % ±S.D. (CYP 3A4; testosterone 100 µM, compound 3 at 25 µM) | Substrate Activity % ±S.D. (CYP 3A4; testosterone 100 µM, compound 3 at 50 µM) | Substrate Activity % ±S.D. (CYP 3A4; triazolam 200 µM, compound 3 at 12.5 µM) | Substrate Activity % ±S.D. (CYP 3A4; triazolam 200 µM, compound 3 at 25 µM) | Substrate Activity % ±S.D. (CYP 3A4; triazolam 200 µM, compound 3 at 50 µM) | stability in pooled human liver microsomes (result in words) [3] | Substrate Activity % ±S.D. (CYP 2D6; compound 3 at 12.5 µM) | Substrate Activity % ±S.D. (CYP 2D6; compound 3 at 25 µM) | Substrate Activity % ±S.D. (CYP 2D6; compound 3 at 50 µM) | inhibition or activation of CYP 2D6 (result in words) (CYP 2D6; pooled human liver microsomes, dextromethorphan as substrate) |
| --- | --- | --- | --- | --- | --- | --- | --- | --- | --- | --- | --- | --- | --- | --- | --- | --- |
| O=C(O)C(=O)C=C(O)c1cc(Cc2ccc(F)cc2F)cn(Cc2ccccc2F)c1=O [compound 1, 4-(5-(2,4-difluorobenzyl)-1-(2-fluorobenzyl)-2-oxo-1,2-dihydropyridin-3-yl)-4-hydroxy-2-oxobut-3-enoic acid] | 500 nM | – | – | – | – | – | – | – | – | – | – | – | – | – | – | – |
| (1R,2R)-4-(5-(2,4-difluorobenzyl)-1-(2-fluorobenzyl)-2-oxo-1,2-dihydropyridin-3-yl)-4-hydroxy-N-(2-hydroxycyclopentyl)but-3-enamide [compound 4] | – | 137000 nM | 42.2 nM | 871 nM | – | – | – | – | – | – | – | – | – | – | – | – |
| (1S,2S)-4-(5-(2,4-difluorobenzyl)-1-(2-fluorobenzyl)-2-oxo-1,2-dihydropyridin-3-yl)-4-hydroxy-N-(2-hydroxycyclopentyl)but-3-enamide [compound 3] | – | – | 25 nM and 25.1 nM | 415 nM | 40400 nM | 109 ±13% | 97 ±18% | 112 ±15% | 124 ±23% | 98 ±7% | 100 ±8% | relatively stable | 86 ±7% | 87 ±17% | 87 ±13% | neither a significant inhibitor nor an activator |
